For test [1], the system named is WRL68. In words: Cytotoxicity against human WRL68 cells assessed as inhibition of cell proliferation after 72 hrs by MTT assay. It counts as cell-based. To be noted: WRL68, 72 h. In a few lines:
(§1)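 MTT antiproliferation screen across HCT-116, HepG2, A549 and HeLa tumour lines, with WRL-68 normal cells run in parallel.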
(In general: Formazan colour is commonly taken as a measure of viable cells.)

In test [2] the test system is HepG2. In words: Cytotoxicity against human HepG2 cells assessed as inhibition of cell proliferation after 72 hrs by MTT assay. The format is functional, cell-based. To be noted: HepG2, 72 h. In outline: as §1
Test [3] has as its system HCT-116. The test is described as follows: Cytotoxicity against human HCT116 cells assessed as inhibition of cell proliferation after 72 hrs by MTT assay. It counts as functional, cell-based. To be noted: HCT-116, 72 h. In a few lines: as §1
The subject of test [4] is HeLa. In words: Cytotoxicity against human HeLa cells assessed as inhibition of cell proliferation after 72 hrs by MTT assay. The format is functional, cell-based. In outline: as §1
The subject of test [5] is A549. In words: Cytotoxicity against human A549 cells assessed as inhibition of cell proliferation after 72 hrs by MTT assay. It counts as functional, cell-based. Conditions: A549, 72 h. In outline:
as §1

Test [6] concerns HepG2. The test is described as follows: Inhibition of V-ATPase in human HepG2 cells assessed as decrease in lysosomal pH at 1 uM after 48 hrs by LysoTracker Red staining-based confocal microscopic analysis relative to control. It counts as cell-based. In outline: (§2)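 HepG2 cells stained with LysoTracker Red (pH-sensitive dye), then loaded sequentially with the agent. Test concentrations were 0, 15, 30 or 60 nM; diphyllin was used at 1 µM as positive control. Cells were exposed for 48 h, and lysosomal acidity was judged by red fluorescence on confocal microscopy versus untreated cells.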

For test [7], the system named is HepG2. The test is described as follows: Inhibition of V-ATPase in human HepG2 cells assessed as release of phosphate at 15 to 60 nM after 48 hrs by colorimetric assay. It counts as cell-based. In a few lines: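 HepG2 cells treated 48 h with 0, 15, 30 or 60 nM, diphyllin as positive control. V-ATPase activity then measured using a commercial V-ATPase activity assay kit.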

Test [8] relates to HepG2. In words: Cytotoxicity against human HepG2 cells assessed as inhibition of cell viability at 15 to 60 nM after 24 to 72 hrs by MTT assay. It counts as functional, cell-based. In a few lines:
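HepG2 cells exposed to 0, 15, 30 or 60 nM for 24, 48 and 72 h; viability read by MTT.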

For test [9], the system named is HepG2. The test is described as follows: Inhibition of V-ATPase in human HepG2 cells assessed as decrease in cytosolic pH at 15 to 60 nM after 24 to 48 hrs by BCECF-AM probe-based spectrofluorophotometric analysis. It counts as cell-based.
For test [10], the system named is HepG2. The test is described as follows: Inhibition of V-ATPase in human HepG2 cells assessed as release of phosphate at 60 nM after 48 hrs by colorimetric assay relative to control; values are per cent of control.
In test [11] the test system is HepG2. In words: Inhibition of V-ATPase in human HepG2 cells assessed as release of phosphate at 30 nM after 48 hrs by colorimetric assay relative to control; values are per cent of control.
Test [12] relates to HepG2. In words: Inhibition of V-ATPase in human HepG2 cells assessed as decrease in lysosomal pH at 60 nM after 48 hrs by LysoTracker Red staining-based confocal microscopic analysis relative to control. The format is cell-based. In a few lines: as §2

Calls of active or inactive are those of the source. No cut-off for these calls is given here.

Regarding `COc1cc2c(O[C@@H]3OC[C@@H](OC)[C@H](OC)[C@H]3OCCCCCCCCN3CCN(C)CC3)c3c(c(-c4ccc5c(c4)OCO5)c2cc1OC)C(=O)OC3`, the IC50 (in general, the point on the concentration scale where inhibition reaches its midpoint) is greater than 0.2 µM in [1]; 0.039 µM in test [2]; 0.011 µM in test [3]; 0.091 µM in test [4]; 0.025 µM in test [5].

Regarding `COc1cc2c(O[C@@H]3OC[C@@H](OC)[C@H](OC)[C@H]3O)c3c(c(-c4ccc5c(c4)OCO5)c2cc1OC)C(=O)OC3` [CLEISTANTHIN], the IC50 was greater than 0.2 µM in [1]; 0.008 µM in test [2]; 0.001 µM in test [3]; 0.019 µM in test [4]; 0.004 µM in [5].

Take `COc1cc2c(O[C@@H]3OC[C@@H](OC)[C@H](OC)[C@H]3OCCCCCCN3CCN(CCO)CC3)c3c(c(-c4ccc5c(c4)OCO5)c2cc1OC)C(=O)OC3`: the IC50 in test [1] was greater than 0.2 µM; in [2], 0.033 µM; in test [3], 0.023 µM; in test [4], 0.025 µM; in [5] it was 0.019 µM.

In the case of `COc1cc2c(O[C@@H]3OC[C@@H](OC)[C@H](OC)[C@H]3OCCCCCCCCN3CCC(O)CC3)c3c(c(-c4ccc5c(c4)OCO5)c2cc1OC)C(=O)OC3`, the half-inhibitory concentration (IC50) in test [1] was greater than 0.2 µM; in test [2], greater than 0.2 µM; in [3], 0.012 µM; in test [4], 0.1 µM; in [5] it was 0.026 µM.

As for `COc1cc2c(O)c3c(c(-c4ccc5c(c4)OCO5)c2cc1OC)C(=O)OC3`, the inhibition result in test [6] and in test [7] was “Active” in each case.

For the molecule `COc1cc2c(O[C@@H]3OC[C@@H](OC)[C@H](OC)[C@H]3OCCCCCCN3CCCCC3)c3c(c(-c4ccc5c(c4)OCO5)c2cc1OC)C(=O)OC3`, the half-inhibitory concentration (IC50) in test [1] was greater than 0.2 µM; in test [2] it was 0.034 µM; in [3] it was 0.023 µM; in [4] it was 0.036 µM; in test [5], 0.026 µM.

As for `COc1cc2c(O[C@@H]3OC[C@@H](OC)[C@H](OC)[C@H]3OCCCCCCCN3CCC(O)CC3)c3c(c(-c4ccc5c(c4)OCO5)c2cc1OC)C(=O)OC3`, the 50% inhibitory concentration (IC50) in [1] was greater than 0.2 µM; in test [2], greater than 0.2 µM; in test [3] it was 0.073 µM; in test [4], greater than 0.2 µM; in test [5], greater than 0.2 µM.

Consider `COc1cc2c(O[C@@H]3OC[C@@H](OC)[C@H](OC)[C@H]3OCCCCCCCCN3CCOCC3)c3c(c(-c4ccc5c(c4)OCO5)c2cc1OC)C(=O)OC3`, for which the IC50 in test [1] was greater than 0.2 µM; in test [2], 0.026 µM; in test [3], 0.025 µM; in test [4], 0.045 µM; in test [5], 0.026 µM.

As to `COc1cc2c(O[C@@H]3OC[C@@H](OC)[C@H](OC)[C@H]3OCCCCCCN3CCN(C)CC3)c3c(c(-c4ccc5c(c4)OCO5)c2cc1OC)C(=O)OC3`, the IC50 is greater than 0.2 µM in [1]; 0.039 µM in test [2]; 0.032 µM in [3]; 0.032 µM in test [4]; 0.036 µM in [5].

For `COc1cc2c(O[C@@H]3OC[C@@H](OC)[C@H](OC)[C@H]3OCCCCCCN3CCC(O)CC3)c3c(c(-c4ccc5c(c4)OCO5)c2cc1OC)C(=O)OC3`, the IC50 was greater than 0.2 µM in [1]; 0.03 µM in test [2]; 0.022 µM in test [3]; 0.032 µM in test [4]; 0.023 µM in test [5].

As for `COc1cc2c(O[C@@H]3OC[C@@H](OC)[C@H](OC)[C@H]3OCCCCCCCN3CCN(CCO)CC3)c3c(c(-c4ccc5c(c4)OCO5)c2cc1OC)C(=O)OC3`, the half-maximal inhibitory concentration (IC50) is greater than 0.2 µM in [1]; greater than 0.2 µM in [2]; 0.029 µM in test [3]; greater than 0.2 µM in test [4]; greater than 0.2 µM in test [5].

As for `COc1cc2c(O[C@@H]3OC[C@@H](OC)[C@H](OC)[C@H]3OCCCCCCCCN3CCN(CCO)CC3)c3c(c(-c4ccc5c(c4)OCO5)c2cc1OC)C(=O)OC3`, the IC50 in [1] is greater than 0.2 µM; in test [2], 0.025 µM; in [3] it was 0.027 µM; in test [4], 0.055 µM; in test [5], 0.029 µM.

Take `COc1cc2c(O[C@@H]3OC[C@@H](OC)[C@H](OC)[C@H]3OCCCCCCCN3CCOCC3)c3c(c(-c4ccc5c(c4)OCO5)c2cc1OC)C(=O)OC3`: the IC50 in test [1] is greater than 0.2 µM; in test [2], 0.043 µM; in test [3], 0.028 µM; in test [4], 0.028 µM; in test [5], 0.023 µM.

As for `COc1cc2c(O[C@@H]3OC[C@@H](OC)[C@H](OC)[C@H]3OCCCCCCN3CCOCC3)c3c(c(-c4ccc5c(c4)OCO5)c2cc1OC)C(=O)OC3`, the inhibition result in [8], in test [9] and in [12] was “Active” each time. Further, the level, % of control in test [10] came to 56%; in [11] it was 62%. Also, the IC50 in test [1] was greater than 0.2 µM; in [2], 0.03 µM; in test [3] it was 0.021 µM; in [4], 0.02 µM; in test [5] it was 0.026 µM.

In the case of `COc1cc2c(O[C@@H]3OC[C@@H](OC)[C@H](OC)[C@H]3OCCCCCCCCN3CCCCC3)c3c(c(-c4ccc5c(c4)OCO5)c2cc1OC)C(=O)OC3`, the IC50 is greater than 0.2 µM in test [1]; 0.052 µM in test [2]; 0.015 µM in [3]; greater than 0.2 µM in test [4]; greater than 0.2 µM in test [5].

Turning to `COc1cc2c(O[C@@H]3OC[C@@H](OC)[C@H](OC)[C@H]3OCCCCCCCN3CCN(C)CC3)c3c(c(-c4ccc5c(c4)OCO5)c2cc1OC)C(=O)OC3`, the IC50 in test [1] was greater than 0.2 µM; in test [2], 0.041 µM; in test [3], 0.027 µM; in test [4], 0.051 µM; in test [5], 0.023 µM.

These data come from ChEMBL document CHEMBL3596156, “Synthesis and bioevaluation of heterocyclic derivatives of Cleistanthin-A” (Bioorg Med Chem, 2015).
